# Reference: ChEMBL document CHEMBL1130393, “Antitumor agents. 178. Synthesis and biological evaluation of substituted 2-aryl-1,8-naphthyridin-4(1H)-ones as antitumor agents that inhibit tubulin polymerization” (J Med Chem, 1997)
# What was measured:
# [1] = system: Panel breast (Carcinoma cell lines); assay: log molar concentration required to cause total growth inhibition of breast tumor cell lines; format: functional; settings: Homo sapiens, read-out: Log TGI (converted)
# Method in brief: (§1)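 TGI from the NCI 60 human tumor cell line in vitro screen: log of the molar drug concentration causing total growth inhibition, reported for the named cell panel.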
# [2] = system: Panel CNS (Carcinoma cell lines); assay: log molar concentration required to cause total growth inhibition of CNS cancer tumor cell lines; format: functional; settings: Homo sapiens, read-out: Log TGI (converted); method in brief: as §1
# [3] = system: Panel colon (Carcinoma cell lines); assay: log molar concentration required to cause total growth inhibition of colon tumor cell lines; format: functional; settings: Homo sapiens, read-out: Log TGI (converted); method in brief: as §1
# HL-60 [4] = assay: In vitro antitumor activity against HL-60(TB) tumor cell lines; format: functional; settings: Homo sapiens
# Tumor Cell line [5] = assay: (§2) In vitro antitumor activity against NCI 's human tumor cell lines; format: functional; settings: read-out: Average log GI50 (converted)
# Method in brief: (§3)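 NCI in vitro screen of 60 human tumor cell lines. […] The value is calculated from all cell lines tested.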
# Leukemic tumor cell line = assay: (§4) log molar concentration required to cause total growth inhibition of leukemic tumor cell lines; format: functional; settings: Homo sapiens, read-out: Log TGI (converted); method in brief: as §1
# MDA-N [6] = assay: In vitro antitumor activity against MDA-N tumor cell lines; format: functional; settings: Homo sapiens
# Melanoma tumor cell line [7] = assay: log molar concentration required to cause total growth inhibition of melanomic tumor cell lines; format: functional; settings: Homo sapiens, read-out: Log TGI (converted); method in brief: as §1
# NCI-H460 [8] = assay: In vitro antitumor activity against NCI-H460 tumor cell lines; format: functional; settings: Homo sapiens
# OVCAR-3 [9] = assay: In vitro antitumor activity against OVCAR-3 tumor cell lines; format: functional; settings: Homo sapiens
# NSCLC = assay: log molar concentration required to cause total growth inhibition of non-small cell lung tumor cell lines; format: functional; settings: Homo sapiens, read-out: Log TGI (converted); method in brief: as §1
# PC-3 [10] = assay: In vitro antitumor activity against PC-3 tumor cell lines; format: functional; settings: Homo sapiens
# [11] = system: Panel prostate (Carcinoma cell lines); assay: log molar concentration required to cause total growth inhibition of prostate tumor cell lines; format: functional; settings: Homo sapiens, read-out: Log TGI (converted); method in brief: as §1
# [12] = system: Panel renal (Carcinoma cell lines); assay: log molar concentration required to cause total growth inhibition of renal tumor cell lines; format: functional; settings: Homo sapiens, read-out: Log TGI (converted); method in brief: as §1
# SF-295 [13] = assay: In vitro antitumor activity against SF-295 tumor cell lines; format: functional; settings: Homo sapiens
# SK-MEL-5 [14] = assay: In vitro antitumor activity against SK-MEL-5 tumor cell lines; format: functional; settings: Homo sapiens
# U-251 [15] = assay: In vitro antitumor activity against U-251 tumor cell lines; format: functional; settings: Homo sapiens
# Tubulin = Tubulin (Bos taurus, UniProt Q6B856+Q862L2+Q862F3); assay: Inhibition of tubulin polymerization; format: functional
# Tubulin (Bos taurus) = Tubulin (Bos taurus) (UniProt Q6B856+Q862L2+Q862F3); assay: Inhibition of radiolabeled colchicine binding to tubulin; format: protein assay; set-up: concentration or dose not given beside the values; settings: concentration not given here
# Method in brief: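 Measured by DEAE-cellulose filter binding. The 0.1 mL mixture held bovine brain tubulin 1.0 µM, 1.0 M monosodium glutamate (pH 6.6), 1 mM MgCl2, 0.1 mM GTP, 5.0 µM [3H]colchicine, 5% DMSO and inhibitor at 5.0 µM. It was incubated 20 min at 37 °C, filtered through two DEAE-cellulose papers, washed with water and counted by liquid scintillation.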
# HCT-116 [16] = assay: In vitro antitumor activity against HCT116 tumor cell lines; format: functional; settings: Homo sapiens
# MDA-MB-435 [17] = assay: In vitro antitumor activity against MDA-MB-435 NCI 's human tumor cell lines; format: functional
# CAKI-1 [18] = assay: In vitro antitumor activity against CAKI-1 tumor cell lines; format: functional; settings: Homo sapiens
# Tumor Cell line [19] = assay: log molar concentration required to cause total growth inhibition of NCI 's human tumor cell lines; format: functional; settings: read-out: Log TGI (converted)
# Method in brief: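 NCI 60 human tumor cell line in vitro screen. TGI is the log molar concentration giving total growth inhibition, calculated from all cell lines tested.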
# [20] = system: Panel ovarian (Carcinoma cell lines); assay: log molar concentration required to cause total growth inhibition of ovarian tumor cell lines; format: functional; settings: Homo sapiens, read-out: Log TGI (converted); method in brief: as §1
# CAKI-1 [21] = assay: in vitro antitumor activity against CAKI-1 tumor cell lines; format: functional; settings: Homo sapiens
# HCT-116 [22] = assay: in vitro antitumor activity against HCT116 tumor cell lines; format: functional; settings: Homo sapiens
# HL-60 [23] = assay: in vitro antitumor activity against HL-60(TB) tumor cell lines; format: functional; settings: Homo sapiens
# Tumor Cell line [24] = assay: in vitro antitumor activity against NCI 's human tumor cell lines; format: functional; settings: read-out: Average log GI50 (converted); method in brief: as §3
# MDA-MB-435 [25] = assay: in vitro antitumor activity against MAD-MB-435NCI 's human tumor cell lines; format: functional
# MDA-N [26] = assay: in vitro antitumor activity against MDA-N tumor cell lines; format: functional; settings: Homo sapiens
# NCI-H460 [27] = assay: in vitro antitumor activity against NCI-H460 tumor cell lines; format: functional; settings: Homo sapiens
# OVCAR-3 [28] = assay: in vitro antitumor activity against OVCAR-3 tumor cell lines; format: functional; settings: Homo sapiens
# PC-3 [29] = assay: in vitro antitumor activity against PC-3 tumor cell lines; format: functional; settings: Homo sapiens
# SF-295 [30] = assay: in vitro antitumor activity against SF-295 tumor cell lines; format: functional; settings: Homo sapiens
# SK-MEL-5 [31] = assay: in vitro antitumor activity against SK-MEL-5 tumor cell lines; format: functional; settings: Homo sapiens
# U-251 [32] = assay: in vitro antitumor activity against U-251 tumor cell lines; format: functional; settings: Homo sapiens
# Tumor Cell line [33] = assay: as §2; format: functional
# Method in brief: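 Tested in the NCI 60 human tumor cell line in vitro screen. […] The value is calculated from all cell lines tested, as an average log GI50.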
# [34] = system: Panel CNS (Carcinoma cell lines); assay: log molar concentration required to cause total growth inhibition of CNS cancer cell lines; format: functional; settings: Homo sapiens, read-out: Log TGI (converted); method in brief: as §1
# Tumor Cell line [35] = assay: as §4; format: functional; settings: Homo sapiens, read-out: Log TGI (converted); method in brief: as §1
# leukaemia cell line = assay: as §4; format: functional; settings: Homo sapiens, read-out: Log TGI (converted); method in brief: as §1
# Melanoma tumor cell line [36] = assay: log molar concentration required to cause total growth inhibition of melanomicell lines; format: functional; settings: Homo sapiens, read-out: Log TGI (converted); method in brief: as §1
Structure (SMILES),TGI [1],TGI [3],GI50 (HL-60 [4]),GI50 (Tumor Cell line [5]),GI50 (MDA-N [6]),TGI (Melanoma tumor cell line [7]),GI50 (NCI-H460 [8]),GI50 (OVCAR-3 [9]),TGI (NSCLC),GI50 (PC-3 [10]),TGI [11],TGI [12],GI50 (SF-295 [13]),GI50 (SK-MEL-5 [14]),GI50 (U-251 [15]),IC50 (Tubulin),inhibition (Tubulin (Bos taurus)),GI50 (HCT-116 [16]),TGI (Tumor Cell line [19]),TGI [20],further results
Cc1ccnc2nc(-c3cccc(Cl)c3)cc(O)c12,0.813 µM,12 µM,< 0.01 µM,0.158 µM,0.0118 µM,70.8 µM,0.0389 µM,0.0316 µM,100 µM,0.0155 µM,2.34 µM,69.2 µM,0.0407 µM,0.0417 µM,0.0525 µM,1 µM,32%,0.0158 µM,25.7 µM,27.5 µM,TGI [2]: 18.2 µM; TGI (Leukemic tumor cell line): 100 µM; GI50 (MDA-MB-435 [17]): < 0.01 µM; GI50 (CAKI-1 [18]): 0.0331 µM
Cc1cccc(-c2cc(O)c3cccnc3n2)c1,,,,,,,,,,,,,,,,3.3 µM,,,,,GI50 (CAKI-1 [21]): 0.0372 µM; GI50 (HCT-116 [22]): 0.0224 µM; GI50 (HL-60 [23]): 0.0191 µM; GI50 (Tumor Cell line [24]): 0.0955 µM; GI50 (MDA-MB-435 [25]): < 0.01 µM; GI50 (MDA-N [26]): < 0.01 µM; GI50 (NCI-H460 [27]): 0.0257 µM; GI50 (OVCAR-3 [28]): 0.0417 µM; GI50 (PC-3 [29]): 0.0427 µM; GI50 (SF-295 [30]): 0.0372 µM; GI50 (SK-MEL-5 [31]): 0.0257 µM; GI50 (U-251 [32]): 0.0447 µM
COc1cc([C@@H]2c3cc4c(cc3[C@H](O)[C@H]3COC(=O)[C@H]23)OCO4)cc(OC)c1OC [PODOFILOX],,,,,,,,,,,,,,,,,76%,,,,average log GI50 (Tumor Cell line [33]): -7.54 M
Oc1cc(-c2cccc(Cl)c2)nc2ncccc12,1.17 µM,16.2 µM,,,,97.7 µM,,,85.1 µM,,2.63 µM,49 µM,,,,1.5 µM,,,24 µM,31.6 µM,GI50 (CAKI-1 [21]): 0.0562 µM; TGI [34]: 16.6 µM; GI50 (HCT-116 [22]): 0.0288 µM; GI50 (HL-60 [23]): 0.0105 µM; GI50 (Tumor Cell line [24]): 0.229 µM; GI50 (MDA-MB-435 [25]): < 0.01 µM; TGI (Tumor Cell line [35]): 38.9 µM; GI50 (MDA-N [26]): 0.0174 µM; GI50 (NCI-H460 [27]): 0.0871 µM; GI50 (OVCAR-3 [28]): 0.0457 µM; GI50 (PC-3 [29]): 0.0224 µM; GI50 (SF-295 [30]): 0.0631 µM; GI50 (SK-MEL-5 [31]): 0.0525 µM; GI50 (U-251 [32]): 0.145 µM
Cc1cnc2[nH]c(-c3cccc(Cl)c3)cc(=O)c2c1,12.9 µM,9.55 µM,0.0309 µM,0.269 µM,> 100 µM,,0.0501 µM,0.0224 µM,44.7 µM,> 100 µM,> 100 µM,87.1 µM,0.0251 µM,0.0708 µM,0.0692 µM,0.72 µM,33%,0.0302 µM,30.9 µM,15.8 µM,TGI [34]: 1.91 µM; TGI (leukaemia cell line): 72.4 µM; TGI (Melanoma tumor cell line [36]): 47.9 µM; GI50 (MDA-MB-435 [17]): < 0.01 µM; GI50 (CAKI-1 [18]): 0.0427 µM
Cc1cnc2[nH]c(-c3cccc(F)c3)cc(=O)c2c1,0.537 µM,0.324 µM,0.0204 µM,0.0501 µM,0.0118 µM,32.4 µM,0.0389 µM,0.0135 µM,16.2 µM,0.0347 µM,0.692 µM,55 µM,0.0275 µM,0.0282 µM,0.0407 µM,0.63 µM,43%,0.024 µM,5.13 µM,26.9 µM,TGI [2]: 3.09 µM; TGI (Leukemic tumor cell line): 2.69 µM; GI50 (MDA-MB-435 [17]): < 0.01 µM; GI50 (CAKI-1 [18]): 0.0282 µM
